Among the data in ChEMBL document CHEMBL1649158, “Emergence of plasmid-mediated quinolone resistance among non-Typhi Salmonella enterica isolates from humans in the United States” (2009) are MIC values, retold here.

Values after ≈ are worked out from the molar mass of the structure shown.

Test [1] has as its system Salmonella typhimurium. In words: Antimicrobial activity against Salmonella enterica serotype Typhimurium isolate AM29869 expressing qnrS1 gene by broth microdilution method.
Test [2] relates to Salmonella typhimurium. As to the kind of experiment: Antimicrobial activity against Salmonella enterica serotype Typhimurium isolate AM29365 expressing qnrS1 gene by broth microdilution method. (In broth dilution the organism is exposed to a series of concentrations in liquid medium.)
For test [3], the system named is Salmonella enterica. In words: Antimicrobial activity against Salmonella enterica serotype telelkebir isolate AM21420 expressing qnrB5 gene by broth microdilution method. In kind it is functional. The method in brief:
(§1)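 MICs for 14 to 17 antimicrobial agents were measured by commercial broth microdilution panels. Isolates were screened for aac(6′)-Ib by SYBR green real-time PCR: 0.4 μM each primer, 35 cycles (95°C 20 s, 55°C 30 s, 72°C 30 s), then a 70–90°C melt curve.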

The test system of test [4] is Salmonella enterica. As to the kind of experiment: Antimicrobial activity against multidrug-resistant Salmonella enterica serotype Cubana isolate AM28764 expressing qnrB2 gene by broth microdilution method. It is filed as functional. The method in brief: as §1
Test [5] has as its system Salmonella enterica. As to the kind of experiment: Antimicrobial activity against Salmonella enterica serotype Aqua isolate AM26209 expressing qnrB5 gene by broth microdilution method. It is filed as functional. In outline:
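Broth microdilution panel of 14 to 17 antimicrobial agents against human clinical non-Typhi Salmonella isolates, read as MIC. The study enrolled isolates with decreased ciprofloxacin susceptibility (≥0.25 mg/liter). qnr genes were detected by previously described methods. 2006 data are preliminary.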

For test [6], the system named is Salmonella typhimurium. As to the kind of experiment: Antimicrobial activity against multidrug-resistant Salmonella enterica serotype Typhimurium isolate AM27549 expressing qnrS1 gene by broth microdilution method.
A further test concerns Salmonella enteritidis. As to the kind of experiment: Antimicrobial activity against ampicillin- and streptomycin-resistant Salmonella enterica serotype Enteritidis isolate AM25798 expressing qnrS1 gene by broth microdilution method.
In test [7] the test system is Salmonella typhimurium. As to the kind of experiment: Antimicrobial activity against multidrug-resistant Salmonella enterica serotype Typhimurium isolate AM27125 expressing qnrB5 gene by broth microdilution method.
The test system of test [8] is Salmonella typhimurium. In words: Antimicrobial activity against multidrug-resistant Salmonella enterica serotype Typhimurium var. O:5 isolate AM25008 expressing aac(6')-Ib-cr gene by broth microdilution method.
Test [9] in a line: Antimicrobial activity against trimethoprim-sulfamethoxazole-resistant Salmonella enterica serotype Montevideo isolate AM19383 expressing qnrS1 gene by broth microdilution method.
Test [10] is described as follows: Antimicrobial activity against multidrug-resistant Salmonella enterica serotype Corvallis isolate AM25736 expressing qnrS1 gene by broth microdilution method.
The nature of test [11]: Antimicrobial activity against Salmonella enterica serotype Corvallis isolate AM25927 expressing qnrS1 gene by broth microdilution method.
The nature of test [12]: Antimicrobial activity against tetracycline-resistant Salmonella enterica serotype Saintpaul isolate AM30594 expressing qnrS1 gene by broth microdilution method.
Test [13] deals with Salmonella typhimurium. As to the kind of experiment: Antimicrobial activity against multidrug-resistant Salmonella enterica serotype Typhimurium isolate AM27315 expressing qnrS1 gene by broth microdilution method.
Test [14] deals with Salmonella enterica. As to the kind of experiment: Antimicrobial activity against nalidixic acid-resistant Salmonella enterica serotype Kiambu isolate AM27031 expressing qnrB5 gene by broth microdilution method. In kind it is functional. The method in brief: as §1
The nature of test [15]: Antimicrobial activity against tetracycline- and trimethoprim-sulfamethoxazole-resistant Salmonella enterica serotype Saintpaul isolate AM26790 expressing qnrS1 gene by broth microdilution method.
Test [16] in a line: Antimicrobial activity against multidrug-resistant Salmonella enterica serotype Montevideo isolate AM28704 expressing qnrA1 gene by broth microdilution method.
Test [17] in a line: Antimicrobial activity against multidrug-resistant Salmonella enterica serotype Corvallis isolate AM20376 expressing qnrS1 gene by broth microdilution method.

On to `O=C(O)c1cn(C2CC2)c2cc(N3CCNCC3)c(F)cc2c1=O` [CIPROFLOXACIN], for which the MIC in the test on Salmonella typhimurium [1] is 0.5 µg/mL (≈ 1.51 µM); against Salmonella typhimurium [2], 0.5 µg/mL (≈ 1.51 µM); in the test on Salmonella enterica [3], 0.5 µg/mL (≈ 1.51 µM); against Salmonella enterica [4] it was 0.5 µg/mL (≈ 1.51 µM); in the test with Salmonella enterica [5] it was 0.25 µg/mL (≈ 0.754 µM); with Salmonella typhimurium [6], 0.5 µg/mL (≈ 1.51 µM). The MIC against Salmonella enteritidis was 0.5 µg/mL (≈ 1.51 µM); against Salmonella typhimurium [7], 0.5 µg/mL (≈ 1.51 µM); in the test on Salmonella typhimurium [8], 1 µg/mL (≈ 3.02 µM); in test [9], 0.5 µg/mL (≈ 1.51 µM); in test [10] it was 0.25 µg/mL (≈ 0.754 µM); in test [11] it was 0.25 µg/mL (≈ 0.754 µM). In addition, the MIC in [12] is 0.5 µg/mL (≈ 1.51 µM); in the test on Salmonella typhimurium [13], 0.5 µg/mL (≈ 1.51 µM); in the test with Salmonella enterica [14], 0.5 µg/mL (≈ 1.51 µM); in test [15], 0.5 µg/mL (≈ 1.51 µM); in test [16], 0.25 µg/mL (≈ 0.754 µM); in test [17], 0.5 µg/mL (≈ 1.51 µM).

As a reminder, the MIC is the lowest concentration found to suppress growth. Read a high MIC as weaker potency.
